Measured values from publication PMC3334872 (Chemistry & biology, 2012).

T1: GST-pRbABC (residues 376–928) (UniProt P06400 376-928)
T1 sequence (looked up): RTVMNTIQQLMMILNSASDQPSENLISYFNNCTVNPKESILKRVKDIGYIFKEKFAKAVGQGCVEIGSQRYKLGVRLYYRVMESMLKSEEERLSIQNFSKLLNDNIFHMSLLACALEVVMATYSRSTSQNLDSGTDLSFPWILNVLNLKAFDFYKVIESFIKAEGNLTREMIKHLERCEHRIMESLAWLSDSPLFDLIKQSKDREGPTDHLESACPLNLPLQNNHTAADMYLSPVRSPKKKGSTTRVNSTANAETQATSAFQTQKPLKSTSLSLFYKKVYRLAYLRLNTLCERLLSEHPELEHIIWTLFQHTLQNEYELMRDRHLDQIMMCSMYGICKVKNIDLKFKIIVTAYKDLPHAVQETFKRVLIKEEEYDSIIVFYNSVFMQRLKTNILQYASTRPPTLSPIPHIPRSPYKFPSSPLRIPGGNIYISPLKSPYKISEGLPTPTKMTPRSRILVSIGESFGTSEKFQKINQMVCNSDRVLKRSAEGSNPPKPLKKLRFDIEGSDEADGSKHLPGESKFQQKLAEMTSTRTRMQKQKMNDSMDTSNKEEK

B1: 6xHis-HPV1AE7_(CR2-3) (residues 16–93) (domain or fragment)
chain: EPSVLDLDLYCYEEVPPDDIEEELVSPQQPYAVVASCAYCEKLVRLTVLADHSAIRQLEELLLRSLNIVCPLCTLQRQ
B2: 6xHis-Ad5E1A_(CR1-3) (residues 36–189) (domain or fragment)
chain: SHFEPPTLHELYDLDVTAPEDPNEEAVSQIFPDSVMLAVQEGIDLLTFPPAPGSPEPPHLSRQPEQPEQRALGPVSMPNLVPEVIDLTCHEAGFPPSDDEDEEGEEFVLDYVEHPGHGCRSCHYHRRNTGDPDIMCSLCYMRTCGMFVYSPVSE

Experiments:
SiHa cells = experiment: Flow cytometry, DNA content by propidium iodide staining; type: cell-based, human; conditions: 2 µM, 48 hours
How it was run: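 Cells seeded at 1×105 per 60 mm dish; next day test compound or DMSO added for 48 hr. Cells trypsinized, PBS-washed, fixed in 80% ethanol, pelleted 500g 5 min, stained with PI (100 µL 2mg/ml PI plus 10 µg RNase A in 10 mL PBS). DNA content analysed by flow cytometry; apoptotic fraction taken from area under the corresponding histogram region.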

[1] = target: E7 LxCxE peptide LxCxE peptide (Human papillomavirus type 16) (UniProt P03129); conditions: cited from earlier work
E7 LxCxE peptide LxCxE peptide (Human papillomavirus type 16), sequence (P03129 whole entry, looked up, the tested form may be a part): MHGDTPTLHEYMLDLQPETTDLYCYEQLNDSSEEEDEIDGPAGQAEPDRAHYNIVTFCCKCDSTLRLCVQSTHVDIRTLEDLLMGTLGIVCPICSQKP

[2] = target: T1, GST-pRbABC (residues 376–928); experiment: ELISA

Molecule | binding result [2] | further results
CN[C@@H]1C[C@H]2O[C@@](C)([C@@H]1OC)n1c3ccccc3c3c4c(c5c6ccccc6n2c5c31)C(=O)NC4 [staurosporine, Staurosporine] | – | apoptotic cells (SiHa cells): 34.3%
pRb (from UniProt P06400) | – | Kd [1]: 110 nM
B1 | binds | –
B2 | binds | –
